ChEMBL document CHEMBL1240314, “Small-molecule inhibitor of p53 binding to mitochondria protects mice from gamma radiation” (2006)
Active and inactive are the calls of the source. The calls are words filed in the database; no cut-off is given here.

Legend:
[1] = target: Cellular tumor antigen p53 (Homo sapiens) (UniProt P04637); assay: Inhibition of p53-mediated transactivation of p21 in gamma-stimulated human SK-MEL-29 cells at 10 uM after 6 hrs
MCF7 = assay: Induction of Bax gene expression in UV-induced human MCF7 cells; assay type: functional, cell-based
Procedure, shortened: (§1)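 Northern blot: 10 mg RNA (so in the source) isolated 18 h after UV (8.5 J m–2) or doxorubicin (125 mg ml–1 as printed) from MCF7 or U2OS cells and p53-knockdown (lentiviral shRNA) counterparts; hybridized with 32P-labeled full-length cDNA probes for Bax, Noxa, Puma; 18S rRNA loading control.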

U2OS = assay: Induction of Puma gene expression in human U2OS cells; assay type: functional, cell-based; procedure, shortened: as §1
HEK-293T = assay: Antiapoptotic activity against Bax gene-induced apoptosis in human 293T cells transfected with pTZV3-CMV-Bax at 10 uM after 24 hrs; assay type: functional, cell-based
Procedure, shortened: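 Bax delivered by transient transfection of 293T and HT1080 cells with CMV-Bax construct (Lipofectamine Plus); compound at 10 mM as printed; apoptosis scored 24 h after transfection by annexin/PI staining on FACScan.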

[2] = target: Cellular tumor antigen p53 (Homo sapiens) (UniProt P04637); assay: Binding affinity to p53 transfected in human Saos-2 cells harboring pLV-53 assessed as reduction of p53 protein in mitochondria at 10 uM after 48 hrs
Procedure, shortened: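 Saos-2 cells infected with p53-expressing lentivirus; compound ([…] as printed) added 5 h after infection; mitochondrial and cytosolic fractions western blotted for p53 at 48 h post-infection, with mt-Hsp75 and β-actin as fraction loading controls.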

Cellular tumor antigen p53 (Homo sapiens), sequence (P04637 whole entry, looked up): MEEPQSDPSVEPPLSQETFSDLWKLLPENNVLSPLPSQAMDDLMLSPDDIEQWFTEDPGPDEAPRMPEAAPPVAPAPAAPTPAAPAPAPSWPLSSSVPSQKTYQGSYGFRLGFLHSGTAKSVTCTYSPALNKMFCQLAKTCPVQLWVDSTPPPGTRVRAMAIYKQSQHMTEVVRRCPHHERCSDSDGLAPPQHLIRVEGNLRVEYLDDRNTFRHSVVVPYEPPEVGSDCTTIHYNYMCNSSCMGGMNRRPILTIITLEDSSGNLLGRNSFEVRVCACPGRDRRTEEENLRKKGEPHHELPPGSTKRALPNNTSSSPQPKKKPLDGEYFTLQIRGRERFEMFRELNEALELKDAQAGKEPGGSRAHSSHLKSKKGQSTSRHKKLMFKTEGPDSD

NS(=O)(=O)C#Cc1ccccc1
inhibition [1]: inactive
Activity (MCF7): inactive
Activity (U2OS): inactive
Activity (HEK-293T): inactive
Activity [2]: Active
